The values below come from ChEMBL document CHEMBL1212871, “Lipophilic phenolic antioxidants: correlation between antioxidant profile, partition coefficients and redox properties” (Bioorg Med Chem, 2010).

SMILES strings stand for the structures.

Data set [1] is described as follows: Antioxidant activity assessed as ratio of IC50 for Trolox to compound for ABTS radical scavenging activity after 5 mins by TEAC assay. The data set is classed as functional. The method, boiled down: (§1)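 Six ethanolic compound solutions (1.5 × 10^-5 to 15 × 10^-5 M) were made in duplicate, and 20 µL of each was added to 180 µL ABTS•+ in quadruplicate. Absorbance was read every 5 min over 20 min; ethanol blank = 100% radical. Radical % against concentration at 5 or 20 min was fitted by second-degree polynomial through 100%. TEAC = Trolox IC50 / compound concentration giving 50% bleaching.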

In data set [2] the test system is Radical scavenging activity. Description: Antioxidant activity assessed as ratio of IC50 for Trolox to compound for DPPH radical scavenging activity by TEAC assay. The data set is classed as functional. The method, boiled down:
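DPPH• (180 µL) received 20 µL ethanolic compound, six concentrations of 1.5 × 10^-5 to 15 × 10^-5 M, prepared in duplicate and assayed in quadruplicate. Absorbance was read every minute for 10 min, then every 5 min for 50 min; ethanol blank = 100% radical. 60-min data were fitted by second-degree polynomial through 100%. TEAC = Trolox IC50 / compound concentration giving 50% bleaching.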
In general terms: Loss of DPPH colour is used to gauge radical scavenging.

Data set [3] in a line: Redox potential at pH 7.3 by differential pulse and cyclic voltametry. The data set is classed as physicochemical. The method, boiled down: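 Glassy carbon working electrode, potentials vs Ag/AgCl. 0.1 mM compound (diluted from 10 mM ethanol stock) in pH 7.3 phosphate supporting electrolyte, made from 0.2 M K2HPO4 and KH2PO4. Differential pulse voltammetry was run at 5 mV s^-1. Cyclic voltammetry was run at 50 mV s^-1, with scan rates of 10–100 mV s^-1 also examined.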

A short description of data set [4]: Antioxidant activity assessed as ratio of IC50 for Trolox to compound for ABTS radical scavenging activity after 20 mins by TEAC assay. The data set is classed as functional. The procedure, abridged: as §1
A short description of data set [5]: Antioxidant activity assessed as inhibition of AAPH-induced lipid peroxidation in liposomes measured as Trolox equivalent antioxidant capacity. Type of data set: functional. Conditions: Liposome. The method, boiled down: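 Egg phosphatidylcholine LUVs (0.80 mM final) holding a radical-sensitive fluorescent probe were mixed with polyphenol (1.50, 7.50, 15.00 µM final; 1.5% ethanol) and shaken 10 min at 37 °C. Peroxidation was then started with 15.00 mM AAPH. Fluorescence (ex 360/40, em 460/40 nm) was read at 37 °C for 3 h. TEAC = (AUC compound − AUC control)/(AUC Trolox − AUC control). Run in duplicate.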

For `O=C(O)/C=C/c1ccc(O)c(O)c1` [CAFFEIC ACID], the results for the Ratio IC50 in data set [1], in data set [2] and in data set [4] were 1.14, 1.29 and 1.27, respectively. The Redox potential in data set [3] turned out to be 0.183 V. The Ratio in data set [5] was 2.23.

For the compound `CCCCCCNC(=O)/C=C/c1ccc(O)c(O)c1` [CAFFEOYLHEXYLAMIDE], the Ratio IC50 in data set [1] is 1.04; in data set [2], 1.11; in data set [4] it was 1.05. This compound gave a Redox potential in data set [3] of 0.162 V. In addition, in data set [5], the Ratio amounted to 2.41.

Turning to `O=C(O)CCc1ccc(O)c(O)c1` [DIHYDROCAFFEIC ACID], the Ratio IC50 stood at 1.16 in data set [1], 2.05 in data set [2] and 1.41 in data set [4]. In addition, in data set [3], the Redox potential is given as 0.139 V. For the same compound, the Ratio in data set [5] came out at 1.75.

In data set [3], `COc1cc(CCC(=O)O)ccc1O` [DIHYDROFERULIC ACID] registered a Redox potential of 0.41 V. Moreover, the Ratio in data set [5] is 0.22.

In data set [3], `COc1cc(/C=C/C(=O)O)ccc1O` [FERULATE] came in with a Redox potential of 0.35 V. Besides, in data set [5], the Ratio turned out to be 0.79.

Regarding `CCCCCCNC(=O)/C=C/c1ccc(O)c(OC)c1` [FERULOYLHEXYLAMIDE], the Redox potential in data set [3] turned out to be 0.322 V. The Ratio in data set [5] amounted to 1.22.

For `CCCCCCOC(=O)/C=C/c1ccc(O)c(O)c1` [HEXYLCAFFEATE], the Ratio IC50 amounted to 0.91 in data set [1], 0.97 in data set [2] and 0.93 in data set [4]. The same compound showed a Redox potential in data set [3] of 0.175 V. Besides, the Ratio in data set [5] amounted to 3.55.

Compound `CCCCCCOC(=O)/C=C/c1ccc(O)c(OC)c1` [HEXYLFERULATE] came in with a Redox potential in data set [3] of 0.328 V. Further, in data set [5], the Ratio came to 1.13.

In the case of `CCCCCCOC(=O)CCc1ccc(O)c(O)c1` [HEXYLHYDROCAFFEATE], the Ratio IC50 in data set [1] came out at 0.96; in data set [2], 0.99; in data set [4], 0.96. This compound also showed a Redox potential in data set [3] of 0.125 V. Besides, in data set [5], the Ratio was found to be 3.49.

`CCCCCCOC(=O)CCc1ccc(O)c(OC)c1` [HEXYLHYDROFERULATE] came in with a Redox potential in data set [3] of 0.434 V. In addition, the Ratio in data set [5] amounted to 0.57.

For the compound `CCCCCCNC(=O)CCc1ccc(O)c(O)c1` [HYDROCAFFEOYLHEXYLAMIDE], the Ratio IC50 in data set [1] came out at 1.01; in data set [2], 1; in data set [4], 1.02. The compound further gave a Redox potential in data set [3] of 0.125 V. The Ratio in data set [5] came to 2.08.

For the compound `CCCCCCNC(=O)CCc1ccc(O)c(OC)c1` [HYDROFERULOYLHEXYLAMIDE], the Redox potential in data set [3] amounted to 0.388 V. Further, the Ratio in data set [5] came to 0.68.
